The text below walks through data of ChEMBL document CHEMBL1125495, “Inhibitors of human renin with C-termini derived from amides and esters of alpha-mercaptoalkanoic acids” (J Med Chem, 1992).

One experiment deals with T1, Renin (Homo sapiens, UniProt P00797).
T1 sequence (P00797 whole entry): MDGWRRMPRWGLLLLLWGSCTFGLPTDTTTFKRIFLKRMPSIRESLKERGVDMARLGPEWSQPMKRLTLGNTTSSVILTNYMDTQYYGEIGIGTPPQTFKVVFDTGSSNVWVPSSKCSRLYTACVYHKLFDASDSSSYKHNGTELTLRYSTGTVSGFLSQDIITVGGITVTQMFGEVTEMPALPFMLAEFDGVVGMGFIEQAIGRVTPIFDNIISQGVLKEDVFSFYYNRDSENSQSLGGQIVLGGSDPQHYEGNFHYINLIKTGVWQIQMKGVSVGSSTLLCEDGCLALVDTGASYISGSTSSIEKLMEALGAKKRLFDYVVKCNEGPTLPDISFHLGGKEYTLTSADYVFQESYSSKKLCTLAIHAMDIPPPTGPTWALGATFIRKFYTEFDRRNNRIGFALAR
Briefly: Inhibition of human plasma renin. The experiment is classed as cell-free.

Experiment [1] has as its system Rhesus monkey. Briefly: In vivo effect on heart rate(peak deltaHR) in sodium deficient rhesus monkeys after iv administration (dose 0.34 mg/kg). The experiment is classed as functional, Cercopithecidae.
Experiment [2] has as its target T2, Renin (Homo sapiens) (UniProt P00797).
T2 sequence (whole entry): T1 sequence (P00797 whole entry)
As to the kind of experiment: In vivo inhibition of plasma renin activity in sodium deficient rhesus monkeys after iv administration (dose 0.34 mg/kg, determined at peak deltaMAP). It counts as functional, organism-based. Further details: dose 0.34 mg/kg. To be noted: Cercopithecidae, target entry is the homologue from another species, at 0.34 mg/kg.

Experiment [3] has as its system Rhesus monkey. Briefly: In vivo effect on mean arterial pressure(peak deltaMAP) in sodium deficient rhesus monkeys after iv administration (dose 0.34 mg/kg). It counts as functional, Cercopithecidae, Artery.
In experiment [4] the test system is Rhesus monkey. As to the kind of experiment: Half life of hypotensive effect in sodium deficient rhesus monkeys after iv administration (dose 0.34 mg/kg). It counts as functional, organism-based. The arrangement: dose 0.34 mg/kg. The settings on record: Cercopithecidae.
For experiment [5], the system named is Rhesus monkey. Briefly: In vivo effect on heart rate(peak deltaHR) in sodium deficient rhesus monkeys after iv administration (dose 0.063 mg/kg). It counts as functional, Cercopithecidae. The essentials:
(§1)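 Conscious male and female rhesus monkeys (N = 2) with chronic arterial access ports for direct MAP and heart-rate monitoring, and venous catheters for dosing. Animals were kept on a low-sodium diet, given furosemide the evening before, and fasted 18 h before and during the study. Compound was given iv in 0.05% acetic acid/5% dextrose/H2O, 20 min after a vehicle control dose. Peak changes were averaged, and the hypotensive half-life was read from time plots.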

For experiment [6], the target named is T2, Renin (Homo sapiens). Briefly: In vivo inhibition of plasma renin activity in sodium deficient rhesus monkeys after iv administration (dose 0.063 mg/kg, determined at peak deltaMAP). To be noted: Cercopithecidae, target entry is the homologue from another species, at 0.063 mg/kg. Further details: dose 0.063 mg/kg. It counts as functional, organism-based. The essentials: (§2)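 Sodium-deficient rhesus monkeys (N = 2) were kept on a low-sodium diet, given furosemide the evening before, and fasted 18 h. Compound was given iv through a venous catheter in 0.05% acetic acid/5% dextrose/H2O, 20 min after vehicle. Blood was drawn periodically via an arterial access port for plasma renin activity. Percent inhibition was taken at peak ΔMAP.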

The subject of experiment [7] is Rhesus monkey. Briefly: Half life of hypotensive effect in sodium deficient rhesus monkeys after iv administration (dose 0.063 mg/kg). It counts as functional, organism-based. The arrangement: dose 0.063 mg/kg. The settings on record: Cercopithecidae. Put shortly:
as §1

Experiment [8] has as its system Rhesus monkey. Briefly: In vivo effect on mean arterial pressure(peak deltaMAP) in sodium deficient rhesus monkeys after iv administration (dose 0.063 mg/kg). The experiment is classed as functional, Cercopithecidae, Artery. Put shortly:
as §1

The test system of experiment [9] is Rhesus monkey. As to the kind of experiment: In vivo effect on heart rate(peak deltaHR) in sodium deficient rhesus monkeys after iv administration (dose 0.43 mg/kg). It counts as functional, Cercopithecidae. The essentials: as §1
Experiment [10] deals with T2, Renin (Homo sapiens). As to the kind of experiment: In vivo inhibition of plasma renin activity in sodium deficient rhesus monkeys after iv administration (dose 0.43 mg/kg, determined at peak deltaMAP). The settings on record: Cercopithecidae, target entry is the homologue from another species, at 0.43 mg/kg. The experiment is classed as functional, organism-based. Further details: dose 0.43 mg/kg. The essentials: as §2

The test system of experiment [11] is Rhesus monkey. As to the kind of experiment: Half life of hypotensive effect in sodium deficient rhesus monkeys after iv administration (dose 0.43 mg/kg). It counts as functional, organism-based. The arrangement: dose 0.43 mg/kg. To be noted: Cercopithecidae. The essentials:
as §1

Experiment [12] concerns Rhesus monkey. Briefly: In vivo effect on mean arterial pressure(peak deltaMAP) in sodium deficient rhesus monkeys after iv administration (dose 0.43 mg/kg). It counts as functional, Cercopithecidae, Artery. The essentials:
as §1

The test system of experiment [13] is Rhesus monkey. As to the kind of experiment: In vivo on mean arterial pressure(peak deltaMAP) in sodium deficient rhesus monkeys after iv administration (dose 0.26 mg/kg). It counts as functional, Cercopithecidae, Artery. Put shortly: as §1
Experiment [14] deals with T2, Renin (Homo sapiens). Briefly: In vivo inhibition of plasma renin activity in sodium deficient rhesus monkeys after iv administration (dose 0.26 mg/kg, determined at peak deltaMAP). It counts as functional, organism-based. Further details: dose 0.26 mg/kg. The settings on record: Cercopithecidae, target entry is the homologue from another species, at 0.26 mg/kg. Put shortly:
as §2

Experiment [15] concerns Rhesus monkey. As to the kind of experiment: In vivo effect on heart rate(peak deltaHR) in sodium deficient rhesus monkeys after iv administration (dose 0.26 mg/kg). The experiment is classed as functional, Cercopithecidae. The essentials:
as §1

The subject of experiment [16] is Rhesus monkey. Briefly: Half life of hypotensive effect in sodium deficient rhesus monkeys after iv administration (dose 0.26 mg/kg). The experiment is classed as functional, organism-based. Further details: dose 0.26 mg/kg. To be noted: Cercopithecidae. The essentials:
as §1

Experiment [17] concerns Rhesus monkey. As to the kind of experiment: In vivo effect on heart rate(peak deltaHR) in sodium deficient rhesus monkeys after iv administration (dose 0.31 mg/kg). It counts as functional, Cercopithecidae. Put shortly:
as §1

The target of experiment [18] is T2, Renin (Homo sapiens). To be noted: Cercopithecidae; Plasma; at 0.63 mg/kg.
Experiment [19] has as its system Rhesus monkey. As to the kind of experiment: Half life of hypotensive effect in sodium deficient rhesus monkeys after iv administration (dose 0.31 mg/kg). It counts as functional, organism-based. The arrangement: dose 0.31 mg/kg. To be noted: Cercopithecidae. Put shortly: as §1
In experiment [20] the test system is Rhesus monkey. Briefly: In vivo effect on mean arterial pressure(peak deltaMAP) in sodium deficient rhesus monkeys after iv administration (dose 0.31 mg/kg). The experiment is classed as functional, Cercopithecidae, Artery. Put shortly:
as §1

For the compound `CC(C)(C)OC(=O)N[C@@H](Cc1ccccc1)C(=O)N[C@@H](Cc1cnc[nH]1)C(=O)N[C@@H](CC1CCCCC1)[C@@H](O)CSCC(=O)NCc1ccncc1`, at Renin, the midpoint of inhibition, the IC50, lay at 92 nM.

For `CC(C)(C)OC(=O)N[C@@H](Cc1ccccc1)C(=O)N[C@@H](Cc1c[nH]cn1)C(=O)N[C@@H](CC1CCCCC1)[C@@H](O)CSc1nnnn1CCc1ccncc1`, the “Peak deltaHR” value with Rhesus monkey [1] came to 1 beats min-1. The inhibition (in general, the percentage by which the read-out fell short of the control) at Renin (Homo sapiens) [2] was determined as 95%. Also, the “Peak deltaMAP” value in the experiment with Rhesus monkey [3] is given as -22 mmHg. Also, the T1/2 in the experiment with Rhesus monkey [4] was < 10 min.

Turning to `CC(C)(C)OC(=O)N[C@@H](Cc1ccccc1)C(=O)N[C@@H](Cc1cnc[nH]1)C(=O)N[C@@H](CC1CCCCC1)[C@@H](O)CS(=O)(=O)CC(=O)NCCN1CCOCC1`, on Renin, the half-maximal inhibitory concentration (IC50) (commonly the concentration needed to halve the response being measured) was determined as 9.4 nM.

`CC(C)(C)S(=O)(=O)[C@@H](Cc1ccccc1)C(=O)N[C@@H](Cc1c[nH]cn1)C(=O)N[C@@H](CC1CCCCC1)[C@@H](O)CS(=O)(=O)CC(=O)NCCN1CCOCC1` returned a 50% inhibitory concentration (IC50) on Renin of 7.2 nM. Moreover, the “Peak deltaHR” value in the experiment on Rhesus monkey [5] is on record as -13 beats min-1. This compound also yielded an inhibition at Renin (Homo sapiens) [6] of 94%. In addition, in the experiment with Rhesus monkey [7], the T1/2 was < 10 min. Also, the “Peak deltaMAP” value in the experiment with Rhesus monkey [8] is recorded as -20.5 mmHg.

Regarding `CC(C)(C)OC(=O)N[C@@H](Cc1ccccc1)C(=O)N[C@@H](Cc1c[nH]cn1)C(=O)N[C@@H](CC1CCCCC1)[C@@H](O)CSCC(=O)NCCN1CCOCC1`, in the experiment with Rhesus monkey [9], the “Peak deltaHR” value is given as -26 beats min-1. The compound further showed an inhibition on Renin (Homo sapiens) [10] of 90%. Further, the T1/2 in the experiment with Rhesus monkey [11] was < 10 min. In the experiment with Rhesus monkey [12], the “Peak deltaMAP” value is recorded as -20.5 mmHg.

Regarding `CC(C)(C)OC(=O)N[C@@H](Cc1ccccc1)C(=O)N[C@@H](Cc1c[nH]cn1)C(=O)N[C@@H](CC1CCCCC1)[C@@H](O)CSCC(=O)NC1CN2CCC1CC2` (stereo partly specified), the “Peak deltaMAP” value in the experiment with Rhesus monkey [13] was -20 mmHg. This compound also registered an inhibition against Renin (Homo sapiens) [14] of 93%. In addition, at Renin, the IC50 is 29 nM. For the same compound, the “Peak deltaHR” value with Rhesus monkey [15] was -18 beats min-1. The T1/2 in the experiment with Rhesus monkey [16] is < 10 min.

`CC(C)(C)OC(=O)N[C@@H](Cc1ccccc1)C(=O)N[C@@H](Cc1c[nH]cn1)C(=O)N[C@@H](CC1CCCCC1)[C@@H](O)CS(=O)(=O)CC(=O)NC1C[N+]2([O-])CCC1CC2` (stereo partly specified) had an IC50 at Renin of 4.2 nM.

In the case of `CN1CCN(C(=O)CSC[C@H](O)[C@H](CC2CCCCC2)NC(=O)[C@H](Cc2c[nH]cn2)NC(=O)[C@H](Cc2ccccc2)NC(=O)OC(C)(C)C)CC1`, the “Peak deltaHR” value in the experiment on Rhesus monkey [17] is reported as 4 beats min-1. Moreover, the inhibition at Renin (Homo sapiens) [18] is 86%. For the same compound, the T1/2 in the experiment with Rhesus monkey [19] is < 10 min. In addition, the “Peak deltaMAP” value in the experiment on Rhesus monkey [20] is recorded as -25 mmHg.

As for `CC(C)(C)OC(=O)N[C@@H](Cc1ccccc1)C(=O)N[C@@H](Cc1cnc[nH]1)C(=O)N[C@@H](CC1CCCCC1)[C@@H](O)CSCC(=O)NCCN1CCOCC1`, the midpoint of inhibition against Renin, the IC50, lay at 40 nM.
